In brackets after ≈: the same amount, converted by molar mass.
Experiments:
[1] = tested on: Chlamydia trachomatis; assay: Anti-chlamydial activity against Chlamydia trachomatis Serovar LGV-L2 infected in Hep2 cells assessed as reduction in chlamydial inclusion growth treated at 8 hrs post-infection and 24 hrs later re-infecting fresh Hep2 cells monolayer with infected cells and measured at 24 hrs post re-infection by immunofluorescence staining based microscopy analysis; assay type: functional, organism-based
How it was run: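 HEp-2 cells grown in DMEM with 2% L-glutamine and 10% FBS at 37 °C. Infected with C. trachomatis L2 at MOI 1, with compound added in triplicate at 8 hpi. At 24 hpi, lysates were collected in sucrose storage medium, frozen at −80 °C and passed as 10-fold dilutions onto fresh HEp-2. After 24 h, stained with goat anti-MOMP then Alexa488 secondary. IFU taken as mean inclusions across 15 fields (20x), corrected for dilution.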

[2] = Intrinsic clearance in human liver microsomes at 1 ug/ml measured per mg protein up to 60 mins by LC-MS/MS analysis; assay type: ADME, Microsome; conditions: microsomes, 1 h
How it was run: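 Human liver microsomes (1.0 mg/mL protein) in 100 mM phosphate pH 7.4 with 10 mM MgCl2 and 2 mM NADPH, preincubated 10 min at 37 °C. Reaction started with compound at 1 μg/mL. Sampled at 0, 5, 15, 20, 30, 45 and 60 min and quenched in methanol with internal standard. Controls: no NADPH (negative), testosterone (positive). Analysed by LC-MS/MS, triplicate.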

Structure (SMILES)	inhibition [1]	IC50 ([1]; Serovar LGV-L2, HEp-2) [µg/mL]	microsomal intrinsic clearance [2] [µL/min]
CC(C)(C(=O)N1CCN(Cc2ccc(Cl)cc2)CC1)S(=O)(=O)c1ccc(C(F)(F)F)cn1	Dose-dependent effect	5.2 (≈ 10.6 µM)	
CC(C)(C(=O)NCCCc1ccccc1)S(=O)(=O)c1ccc(C(F)(F)F)cc1			113.09

Reference: ChEMBL document CHEMBL4342502, “Synthesis and Antichlamydial Activity of Molecules Based on Dysregulators of Cylindrical Proteases” (J Med Chem, 2020)
